Test results published in ChEMBL document CHEMBL1154831, “Synthesis, characterization and biological activity of some new 1,3,4-oxadiazole bearing 2-flouro-4-methoxy phenyl moiety” (2010).
Values after ≈ are worked out from the molar mass of the structure shown.

Legend:
Type in all cases: functional
Escherichia coli = experiment: Antimicrobial activity against Escherichia coli after 16 to 18 hrs by serial dilution method
How it was run: (§1)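 Serial dilutions of each compound, each inoculated with one standard drop of the prepared test culture. Incubation was 16–18 h at 37 °C. MIC was read as the highest dilution giving clear fluid with no turbidity.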

Pseudomonas aeruginosa = experiment: Antimicrobial activity against Pseudomonas aeruginosa after 16 to 18 hrs by serial dilution method; how it was run: as §1
Candida albicans = experiment: Antimicrobial activity against Candida albicans after 16 to 18 hrs by serial dilution method; how it was run: as §1
Staphylococcus aureus = experiment: Antimicrobial activity against Staphylococcus aureus after 16 to 18 hrs by serial dilution method; how it was run: as §1
Bacillus subtilis = experiment: Antimicrobial activity against Bacillus subtilis after 16 to 18 hrs by serial dilution method; how it was run: as §1

SMILES | MIC (Escherichia coli) [µg/mL] | MIC (Pseudomonas aeruginosa) [µg/mL] | MIC (Candida albicans) [µg/mL] | MIC (Staphylococcus aureus) [µg/mL] | MIC (Bacillus subtilis) [µg/mL]
COc1ccc(-c2nnc(-c3cccc(C)c3C)o2)c(F)c1 | 6 (≈ 20.1 µM) | 12.5 (≈ 41.9 µM) | 6 (≈ 20.1 µM) | 6 (≈ 20.1 µM) | 6 (≈ 20.1 µM)
COc1ccc(-c2nnc(-c3ccc(F)cc3)o2)c(F)c1 | 12.5 (≈ 43.4 µM) | 6 (≈ 20.8 µM) | 6 (≈ 20.8 µM) | 6 (≈ 20.8 µM) | 6 (≈ 20.8 µM)
COc1ccc(-c2nnc(-c3cc(F)cc(F)c3)o2)c(F)c1 | 6 (≈ 19.6 µM) | 6 (≈ 19.6 µM) | 6 (≈ 19.6 µM) | 6 (≈ 19.6 µM) | 6 (≈ 19.6 µM)
COc1ccc(-c2nnc(-c3cc(Cl)ccc3Br)o2)c(F)c1 | 6 (≈ 15.6 µM) | 6 (≈ 15.6 µM) | 3 (≈ 7.82 µM) | 6 (≈ 15.6 µM) | 6 (≈ 15.6 µM)
COc1ccc(-c2nnc(-c3cnc4ccccc4c3)o2)c(F)c1 | 6 (≈ 18.7 µM) | 6 (≈ 18.7 µM) | 6 (≈ 18.7 µM) | 6 (≈ 18.7 µM) | 6 (≈ 18.7 µM)
COc1ccc(-c2nnc(-c3ccc(Cl)nc3)o2)c(F)c1 | 6 (≈ 19.6 µM) | 12.5 (≈ 40.9 µM) | 6 (≈ 19.6 µM) | 12.5 (≈ 40.9 µM) | 6 (≈ 19.6 µM)
COc1ccc(-c2nnc(-c3ccc([N+](=O)[O-])c(F)c3)o2)c(F)c1 | 6 (≈ 18 µM) | 6 (≈ 18 µM) | 6 (≈ 18 µM) | 6 (≈ 18 µM) | 6 (≈ 18 µM)
NC(=O)N/N=C/c1ccc([N+](=O)[O-])o1 [NITROFURAZONE] | 6 (≈ 30.3 µM) | 12.5 (≈ 63.1 µM) | – | 12.5 (≈ 63.1 µM) | 12.5 (≈ 63.1 µM)
COc1ccc(-c2nnc(-c3cccc(Br)c3C)o2)c(F)c1 | 3 (≈ 8.26 µM) | 3 (≈ 8.26 µM) | 6 (≈ 16.5 µM) | 6 (≈ 16.5 µM) | 6 (≈ 16.5 µM)
COc1ccc(-c2nnc(-c3ccc(F)c(F)c3F)o2)c(F)c1 | 3 (≈ 9.25 µM) | 3 (≈ 9.25 µM) | 6 (≈ 18.5 µM) | 6 (≈ 18.5 µM) | 6 (≈ 18.5 µM)
COc1ccc(-c2nnc(-c3cccc(C#N)c3)o2)c(F)c1 | 6 (≈ 20.3 µM) | 6 (≈ 20.3 µM) | 6 (≈ 20.3 µM) | 6 (≈ 20.3 µM) | 6 (≈ 20.3 µM)
COc1ccc(-c2nnc(-c3c([N+](=O)[O-])ccc(F)c3F)o2)c(F)c1 | 12.5 (≈ 35.6 µM) | 6 (≈ 17.1 µM) | 6 (≈ 17.1 µM) | 6 (≈ 17.1 µM) | 6 (≈ 17.1 µM)
COc1ccc(-c2nnc(-c3cc(C)on3)o2)c(F)c1 | 6 (≈ 21.8 µM) | 6 (≈ 21.8 µM) | 3 (≈ 10.9 µM) | 12.5 (≈ 45.4 µM) | 12.5 (≈ 45.4 µM)
OC(Cn1cncn1)(Cn1cncn1)c1ccc(F)cc1F [FLUCONAZOLE] | – | – | 6 (≈ 19.6 µM) | – | –
COc1ccc(-c2nnc(-c3ccccc3C(F)(F)F)o2)c(F)c1 | 6 (≈ 17.7 µM) | 6 (≈ 17.7 µM) | 6 (≈ 17.7 µM) | 6 (≈ 17.7 µM) | 6 (≈ 17.7 µM)
